Results on 167 variants are retold here after the RNAGym collection of RNA variant scans (doi:10.1002/anie.201605470).

Sequences and labels used below:
B1: Osa-1-4 twister ribozyme (parent)
chain: CCGCCUAACACUGCCAAUGCCGGUCCCAAGCCCGGAUAAAAGUGGAGGGGGCGG

The data set covers variants of B1. Briefly: self-cleavage, relative activity (ratio to wild type); higher = more cleavage; co-transcriptional. The procedure, abridged: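 A DNA template encoding a 54-nucleotide twister ribozyme from Oryza sativa was made so that each of the 48 positions downstream of the cleavage site carried 97 % wild-type base and 1 % of each other base. Transcription in vitro ran for 2 h at 37 °C, during which the ribozyme could cleave itself. Reverse transcription used a template-switching oligonucleotide, and the products were PCR-amplified and deep-sequenced. Each read was scored as cleaved or uncleaved by whether upstream sequence was present, and relative activity is the fraction cleaved normalised to wild type.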
As to A8C C11G, the self-cleavage came to 0.06.
As for A8C C11A, the figure is 0.1; as for A8C C11U, 0.09.
As for A8C G53U, the figure is 0.06; as for A8C G53C, 0.02; as for A8C G53A, 0.07.
As for A8C G23U, the figure is 0.07.
A8C G23A: the self-cleavage worked out at 0.08.
In the case of A8C G23C, the self-cleavage was 0.02.
As for A7U G54A, the figure is 0.07.
As for A7U G54C, the figure is 0.06.
As for A7U G54U, the figure is 0.11.
A8C U12G: the self-cleavage was found to be 0.16.
As for A8C U12C, the figure is 0.07.
As for A8C U12A, the figure is 0.06.
As for A8C G44A, the figure is 0.07; as for A8C G44C, 0.07; as for A8C G44U, 0.08.
Turning to A8C C21A, the self-cleavage came to 0.09.
Consider A8C C21G, for which the self-cleavage turned out to be 0.05.
Take A8C C21U: the self-cleavage amounted to 0.06.
With A8C C20G, the self-cleavage is 0.03.
As for A8C C20U, the figure is 0.09.
As for A8C C20A, the figure is 0.08; as for A8C G47A, 0.04.
As for A8C G47U, the figure is 0.04.
With A8C G47C, the self-cleavage was 0.03.
As for A8C C15G, the figure is 0.05; as for A8C C15A, 0.21; as for A8C C15U, 0.04.
As for A8C G35U, the figure is 0.09; as for A8C G35A, 0.08; as for A8C G35C, 0.08.
Regarding A7U G30A, the self-cleavage came out at 0.06.
As for A7U G30C, the figure is 0.02; as for A7U G30U, 0.02.
As for A7U G48A, the figure is 0.02; as for A7U G48C, 0.03; as for A7U G48U, 0.01.
Take A8C G30A: the self-cleavage was 0.01.
Turning to A8C G30C, the self-cleavage turned out to be 0.03.
As for A8C G30U, the figure is 0.01; as for A8C G19A, 0.07; as for A8C G19C, 0.08.
With A8C G19U, the self-cleavage worked out at 0.06.
As for A8C C33G, the figure is 0.03; as for A8C C33U, 0.06.
As for A8C C33A, the figure is 0.06; as for A7U G44A, 0.06; as for A7U G44U, 0.09.
As for A7U G44C, the figure is 0.06; as for A8C G42C, 0.04.
For A8C G42A, the self-cleavage is 0.06.
In the case of A8C G42U, the self-cleavage was 0.04.
As for A8C G54C, the figure is 0.06; as for A8C G54U, 0.11.
As for A8C G54A, the figure is 0.09; as for A8C C26G, 0.02.
As for A8C C26A, the figure is 0.03; as for A8C C26U, 0.06; as for A8C G48U, 0.03.
For A8C G48C, the self-cleavage is 0.02.
As for A8C G48A, the figure is 0.02; as for A7U G34C, 0.1; as for A7U G34U, 0.07.
As for A7U G34A, the figure is 0.08; as for A8C G51C, 0.03.
A8C G51U: the self-cleavage turned out to be 0.05.
Take A8C G51A: the self-cleavage was determined as 0.06.
As for A8C G13U, the figure is 0.01; as for A8C G13C, 0.07.
As for A8C G13A, the figure is 0.03.
Take A8C U43A: the self-cleavage came to 0.08.
As for A7U G47A, the figure is 0.05.
As for A7U G47U, the figure is 0.04; as for A7U G47C, 0.04.
As for A7U G51A, the figure is 0.07.
For A7U G51C, the self-cleavage came out at 0.03.
For the variant A7U G51U, the self-cleavage was 0.05.
As for A7U G49A, the figure is 0.04; as for A7U G49C, 0.03.
As for A7U G49U, the figure is 0.03; as for A7U G50A, 0.07; as for A7U G50C, 0.06.
As for A7U G50U, the figure is 0.07; as for A8C C27U, 0.04; as for A8C C27A, 0.13.
Take A8C C27G: the self-cleavage amounted to 0.03.
As for A8C C25U, the figure is 0.07; as for A8C C25A, 0.05; as for A8C C25G, 0.03.
As for A7U G19C, the figure is 0.03; as for A7U G19A, 0.06.
As for A7U G19U, the figure is 0.1.
Turning to A8C G45U, the self-cleavage is 0.04.
As for A8C G45C, the figure is 0.02.
As for A8C G45A, the figure is 0.04; as for A8C U37A, 0.06.
As for A8C U37G, the figure is 0.1.
Consider A8C U37C, for which the self-cleavage was 0.07.
As for A8C C52A, the figure is 0.12.
As to A8C C52U, the self-cleavage is 0.09.
As for A8C C52G, the figure is 0.15; as for A7U U12G, 0.06; as for A7U U12C, 0.1.
As for A7U U12A, the figure is 0.09; as for A8C C14U, 0.05; as for A8C C14G, 0.03.
As for A8C C14A, the self-cleavage came out at 0.04.
As for A7U G42C, the figure is 0.05; as for A7U G42U, 0.03.
As for A7U G42A, the figure is 0.09; as for A8C G50C, 0.08.
As for A8C G50A, the figure is 0.06; as for A8C G50U, 0.08; as for A7U U18G, 0.11.
Turning to A7U U18A, the self-cleavage was 0.11.
As for A7U U18C, the self-cleavage is 0.08.
As for A8C C9G, the figure is 0.05.
As for A8C C9A, the figure is 0.1; as for A8C C9U, 0.01; as for A7U G35C, 0.07.
For A7U G35A, the self-cleavage is 0.07.
As for A7U G35U, the figure is 0.06.
As for A7U G45C, the figure is 0.04; as for A7U G45U, 0.02; as for A7U G45A, 0.05.
For the variant A8C U24A, the self-cleavage amounted to 0.03.
As for A8C U24G, the figure is 0.01; as for A8C U24C, 0.08; as for A7U G22A, 0.09.
Turning to A7U G22C, the self-cleavage was determined as 0.07.
As for A7U G22U, the figure is 0.06; as for A7U G53C, 0.03; as for A7U G53U, 0.05.
As for A7U G53A, the figure is 0.08; as for A8C C32A, 0.04.
As for A8C C32G, the figure is 0.03.
In the case of A8C C32U, the self-cleavage worked out at 0.02.
As for A7U U37C, the figure is 0.08.
As for A7U U37G, the figure is 0.1.
Regarding A7U U37A, the self-cleavage stood at 0.07.
On to A8C G34U, for which the self-cleavage was determined as 0.07.
As for A8C G34A, the figure is 0.07; as for A8C G34C, 0.06.
As for A8C C31U, the figure is 0.05.
As for A8C C31G, the figure is 0.02; as for A8C C31A, 0.01.
Regarding A7U U24C, the self-cleavage was found to be 0.04.
As for A7U U24G, the self-cleavage is 0.02.
As for A7U U24A, the figure is 0.06; as for A8C U18A, 0.07.
As for A8C U18G, the figure is 0.17; as for A8C U18C, 0.08.
As for A8C G49C, the figure is 0.02.
As for A8C G49U, the self-cleavage worked out at 0.03.
Regarding A8C G49A, the self-cleavage turned out to be 0.02.
A8C: the self-cleavage amounted to 0.07.
As for A7U G23U, the figure is 0.03; as for A7U G23A, 0.06; as for A7U G23C, 0.03.
As for A8C G22U, the figure is 0.07.
As for A8C G22A, the figure is 0.09; as for A8C G22C, 0.03; as for A7U U43G, 0.07.
As to A7U U43C, the self-cleavage amounted to 0.07.
As for A7U U43A, the self-cleavage stood at 0.08.
